Columns and labels:
Mus musculus [1] = experiment: Reduction in serum triglyceride level in Swiss albino mouse at 10 mg/kg, po administered for 6 days relative to control; format: functional; set-up: scale not given: the % may be the effect or the level left
Method in brief: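 Male Swiss albino mice aged 6–8 weeks were given 10 mg/kg/day orally for 6 days. Serum triglyceride was expressed as % change versus vehicle controls, mean of n = 6.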

Mus musculus [2] = experiment: Antihyperglycemic activity in db/db mouse assessed as reduction in glucose level at 3 mg/kg/day, po administered for 6 days relative to control; format: functional; set-up: scale not given: the % may be the effect or the level left
Method in brief: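 Male db/db mice aged 6–8 weeks were dosed orally once daily for 6 days. Plasma glucose was then measured and expressed as % change versus vehicle-treated controls.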

[3] = Tmax in fasting Wistar rat at 30 mg/kg, po; format: ADME, organism-based; set-up: dose 30 mg/kg, route oral; details: in vivo
Method in brief: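 Fasted male Wistar rats received one oral dose of 30 mg/kg. Plasma Cmax, T1/2 and Tmax are reported as mean ± SD of n = 3.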

Mus musculus [4] = experiment: Hypolipidemic activity in Swiss albino mouse assessed as reduction in triglyceride level at 0.01 mg/kg, po; format: functional; set-up: scale not given: the % may be the effect or the level left
Mus musculus [5] = experiment: Hypolipidemic activity in Swiss albino mouse assessed as reduction in triglyceride level at 0.1 mg/kg, po; format: functional; set-up: scale not given: the % may be the effect or the level left
Mus musculus [6] = experiment: Hypolipidemic activity in Swiss albino mouse assessed as reduction in triglyceride level at 1 mg/kg, po; format: functional; set-up: scale not given: the % may be the effect or the level left
Mus musculus [7] = experiment: Hypolipidemic activity in Swiss albino mouse assessed as reduction in triglyceride level at 3 mg/kg, po; format: functional; set-up: scale not given: the % may be the effect or the level left
Mus musculus [8] = organism: Mus musculus; experiment: Hypolipidemic activity in Swiss albino mouse assessed as reduction in triglyceride level; format: functional
Mus musculus [9] = experiment: Hypolipidemic activity in db/db mouse assessed as reduction in triglyceride level at 0.01 mg/kg, po; format: functional; set-up: scale not given: the % may be the effect or the level left
Mus musculus [10] = experiment: Hypolipidemic activity in db/db mouse assessed as reduction in triglyceride level at 0.1 mg/kg, po; format: functional; set-up: scale not given: the % may be the effect or the level left
Mus musculus [11] = experiment: Hypolipidemic activity in db/db mouse assessed as reduction in triglyceride level at 0.3 mg/kg, po; format: functional; set-up: scale not given: the % may be the effect or the level left
Mus musculus [12] = experiment: Antihyperglycemic activity in db/db mouse assessed as reduction in plasma glucose level at 0.01 mg/kg, po; format: functional; set-up: scale not given: the % may be the effect or the level left
Rattus norvegicus [13] = experiment: Toxicity in male Wistar rat assessed as heart to body weight ratio at 3 mg/kg, po measured after 28 days (reference value: 0.383 +/- 0.012); format: organism-based; set-up: dose 3 mg/kg, route oral; details: in vivo, 672 h
Rattus norvegicus [14] = experiment: Toxicity in male Wistar rat assessed as heart to body weight ratio at 30 mg/kg, po measured after 28 days (reference value: 0.383 +/- 0.012); format: organism-based; set-up: dose 30 mg/kg, route oral; details: in vivo, 672 h
Rattus norvegicus [15] = experiment: Toxicity in male Wistar rat assessed as liver to body weight ratio at 3 mg/kg, po measured after 28 days (reference value: 3.257 +/- 0.067); format: organism-based; set-up: dose 3 mg/kg, route oral; details: in vivo, 672 h
Rattus norvegicus [16] = experiment: Toxicity in male Wistar rat assessed as liver to body weight ratio at 30 mg/kg, po measured after 28 days (reference value: 3.257 +/- 0.067); format: organism-based; set-up: dose 30 mg/kg, route oral; details: in vivo, 672 h
Rattus norvegicus [17] = experiment: Toxicity in male Wistar rat assessed as brain to body weight ratio at 30 mg/kg, po measured after 28 days (reference value: 0.658 +/- 0.015); format: organism-based; set-up: dose 30 mg/kg, route oral; details: in vivo, 672 h
Rattus norvegicus [18] = experiment: Toxicity in male Wistar rat assessed as testes to body weight ratio at 3 mg/kg, po measured after 28 days (reference value: 1.075 +/-1 0.106); format: organism-based, Testis; set-up: dose 3 mg/kg, route oral; details: in vivo, 672 h
Rattus norvegicus [19] = experiment: Toxicity in male Wistar rat assessed as testes to body weight ratio at 30 mg/kg, po measured after 28 days (reference value: 1.075 +/- 0.106); format: organism-based, Testis; set-up: dose 30 mg/kg, route oral; details: in vivo, 672 h
Rattus norvegicus [20] = experiment: Toxicity in male Wistar rat assessed as epididymine to body weight ratio at 3 mg/kg, po measured after 28 days (reference value: 0.391 +/- 0.017); format: organism-based; set-up: dose 3 mg/kg, route oral; details: in vivo, 672 h
Rattus norvegicus [21] = experiment: Toxicity in male Wistar rat assessed as thymus to body weight ratio at 30 mg/kg, po measured after 28 days (reference value: 0.081 +/- 0.013); format: organism-based; set-up: dose 30 mg/kg, route oral; details: in vivo, 672 h
Rattus norvegicus [22] = experiment: Toxicity in female Wistar rat assessed as liver to body weight ratio at 3 mg/kg, po measured after 28 days (reference value: 3.091 +/- 0.087); format: organism-based; set-up: dose 3 mg/kg, route oral; details: in vivo, 672 h
Rattus norvegicus [23] = experiment: Toxicity in female Wistar rat assessed as kidney to body weight ratio at 30 mg/kg, po measured after 28 days (reference value: 0.733 +/- 0.007); format: organism-based; set-up: dose 30 mg/kg, route oral; details: in vivo, 672 h
Rattus norvegicus [24] = experiment: Toxicity in female Wistar rat assessed as spleen to body weight ratio at 30 mg/kg, po measured after 28 days (reference value: 0.237 +/- 0.012); format: organism-based; set-up: dose 30 mg/kg, route oral; details: in vivo, 672 h
Rattus norvegicus [25] = experiment: Toxicity in female Wistar rat assessed as brain to body weight ratio at 30 mg/kg, po measured after 28 days (reference value: 0.970 +/- 0.023); format: organism-based; set-up: dose 30 mg/kg, route oral; details: in vivo, 672 h
Rattus norvegicus [26] = experiment: Toxicity in female Wistar rat assessed as ovary to body weight ratio at 3 mg/kg, po measured after 28 days (reference value: 0.039 +/- 0.005); format: organism-based, Female gonad; set-up: dose 3 mg/kg, route oral; details: in vivo, 672 h
Rattus norvegicus [27] = experiment: Toxicity in female Wistar rat assessed as uterus to body weight ratio at 3 mg/kg, po measured after 28 days (reference value: 0.233 +/- 0.041); format: organism-based; set-up: dose 3 mg/kg, route oral; details: in vivo, 672 h
Rattus norvegicus [28] = experiment: Toxicity in female Wistar rat assessed as uterus to body weight ratio at 30 mg/kg, po measured after 28 days (reference value: 0.233 +/- 0.041); format: organism-based; set-up: dose 30 mg/kg, route oral; details: in vivo, 672 h
Rattus norvegicus [29] = experiment: Toxicity in female Wistar rat assessed as thymus to body weight ratio at 3 mg/kg, po measured after 28 days (reference value: 0.094 +/-0.01); format: organism-based; set-up: dose 3 mg/kg, route oral; details: in vivo, 672 h
Rattus norvegicus [30] = experiment: Toxicity in male Wistar rat assessed as change in body weight at 30 mg/kg, po measured after 28 days relative to control; format: organism-based; set-up: dose 30 mg/kg, route oral; details: in vivo, 672 h
Rattus norvegicus [31] = experiment: Toxicity in female Wistar rat assessed as change in body weight at 30 mg/kg, po measured after 28 days relative to control; format: organism-based; set-up: dose 30 mg/kg, route oral; details: in vivo, 672 h
Method in brief: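 Wistar rats received 3 or 30 mg/kg orally for 28 days. Body weight was recorded weekly, and the % change in body weight over the study is tabulated.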

Rattus norvegicus [32] = experiment: Toxicity in male Wistar rat assessed as hemoglobin level at 3 mg/kg, po measured after 28 days (reference value: 13.66 +/- 0.23 g/dl); format: organism-based; set-up: dose 3 mg/kg, route oral; details: in vivo, 672 h
Rattus norvegicus [33] = experiment: Toxicity in male Wistar rat assessed as SGOT level at 30 mg/kg, po measured after 28 days (reference value: 135.14 +/- 6.89 U/L); format: organism-based; set-up: dose 30 mg/kg, route oral; details: in vivo, 672 h
Rattus norvegicus [34] = experiment: Toxicity in male Wistar rat assessed as albumin level at 3 mg/kg, po measured after 28 days (reference value: 3.66 +/- 0.10 g.dl); format: organism-based; set-up: dose 3 mg/kg, route oral; details: in vivo, 672 h
Rattus norvegicus [35] = experiment: Toxicity in female Wistar rat assessed as hemoglobin level at 30 mg/kg, po measured after 28 days (reference value: 11.90 +/- 0.19 g/dl); format: organism-based; set-up: dose 30 mg/kg, route oral; details: in vivo, 672 h
Rattus norvegicus [36] = experiment: Toxicity in female Wistar rat assessed as Glucose level at 3 mg/kg, po measured after 28 days (reference value: 69.94 +/- 2.30 mg/dl); format: organism-based; set-up: dose 3 mg/kg, route oral; details: in vivo, 672 h
Rattus norvegicus [37] = experiment: Toxicity in female Wistar rat assessed as creatinine level at 3 mg/kg, po measured after 28 days (reference value: 0.42 +/- 0.04 mg/dl); format: organism-based; set-up: dose 3 mg/kg, route oral; details: in vivo, 672 h
Rattus norvegicus [38] = experiment: Toxicity in female Wistar rat assessed as SGOT level at 30 mg/kg, po measured after 28 days (reference value: 155.70 +/- 6.56 U/L); format: organism-based; set-up: dose 30 mg/kg, route oral; details: in vivo, 672 h
Rattus norvegicus [39] = experiment: Toxicity in female Wistar rat assessed as urea level at 3 mg/kg, po measured after 28 days (reference value: 33.05 +/- 2.02 mg/dl); format: organism-based; set-up: dose 3 mg/kg, route oral; details: in vivo, 672 h

What does the source list for CCO[C@@H](Cc1ccc(OCCc2nc(-c3ccc(C)s3)oc2C)cc1)C(=O)O?
Activity (Mus musculus [1]): 88%; Activity (Mus musculus [2]): 72%; Tmax [3]: 40 min; Activity (Mus musculus [4]): 61.9%; Activity (Mus musculus [5]): 71.8%; Activity (Mus musculus [6]): 82%; Activity (Mus musculus [7]): 83.1%; ED50 (Mus musculus [8]): 0.01 mg/kg; Activity (Mus musculus [9]): 6.6%; Activity (Mus musculus [10]): 49.4%; Activity (Mus musculus [11]): 51.8%; Activity (Mus musculus [12]): 52.7%; Ratio (Rattus norvegicus [13]): 0.412; Ratio (Rattus norvegicus [14]): 0.479; Ratio (Rattus norvegicus [15]): 7.505; Ratio (Rattus norvegicus [16]): 8.099; Ratio (Rattus norvegicus [17]): 0.757; Ratio (Rattus norvegicus [18]): 1.152; Ratio (Rattus norvegicus [19]): 1.356; Ratio (Rattus norvegicus [20]): 0.36; Ratio (Rattus norvegicus [21]): 0.075; Ratio (Rattus norvegicus [22]): 6.221; Ratio (Rattus norvegicus [23]): 0.915; Ratio (Rattus norvegicus [24]): 0.26; Ratio (Rattus norvegicus [25]): 0.939; Ratio (Rattus norvegicus [26]): 0.02; Ratio (Rattus norvegicus [27]): 0.176; Ratio (Rattus norvegicus [28]): 0.189; Ratio (Rattus norvegicus [29]): 0.101; Activity (Rattus norvegicus [30]): 24.01%; Activity (Rattus norvegicus [31]): 21.71%; Activity (Rattus norvegicus [32]): 12.2 g/dL; Activity (Rattus norvegicus [33]): 245.24 U/L; Activity (Rattus norvegicus [34]): 3.91 g/dL; Activity (Rattus norvegicus [35]): 11.83 g/dL; Activity (Rattus norvegicus [36]): 91.88 mg/dL; Activity (Rattus norvegicus [37]): 0.36 mg/dL; Activity (Rattus norvegicus [38]): 224 U/L; Activity (Rattus norvegicus [39]): 29.19 mg/dL

Source: ChEMBL document CHEMBL1811848 (Bioorg Med Chem Lett, 2011)
